This is an account of results in ChEMBL document CHEMBL4619723, “New CDK8 inhibitors as potential anti-leukemic agents - Design, synthesis and biological evaluation” (Bioorg Med Chem, 2020).

One experiment has as its system MOLM-13. As to the kind of experiment: cells. As to conditions: Homo sapiens, MOLM-13, 48 h.
A further experiment has as its system OCI-AML-3. Kind of experiment: cells. As to conditions: Homo sapiens, OCI-AML-3, 48 h.
In another experiment the test system is MV4-11. As to the kind of experiment: cells. As to conditions: Homo sapiens, MV4-11, 48 h.
The test system of a further experiment is NRK. As to the kind of experiment: cells. As to conditions: Rattus norvegicus, 48 h.
In the next experiment the test system is H9c2. As to the kind of experiment: cells. The conditions noted are these: Rattus norvegicus, H9c2, 48 h.
Experiment [1] addresses 1-phosphatidylinositol 3-phosphate 5-kinase (Homo sapiens) (UniProt Q9Y2I7). Kind of experiment: Inhibition of biotinylated ligand binding to wild-type human partial length PIKFYVE (F1512 to C2098 residues) expressed in mammalian expression system at 50 nM measured after 1 hr by kinomescan assay relative to control.
In experiment [2] the target is Cyclin-dependent kinase 19 (Homo sapiens) (UniProt Q9BWU1). As to the kind of experiment: Inhibition of biotinylated ligand binding to wild-type human partial length CDK11 (M1 to N360 residues) expressed in bacterial expression system at 50 nM measured after 1 hr by kinomescan assay relative to control. The essentials: (§1)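 T7 phage-tagged kinase lysates from E. coli BL21 were mixed with streptavidin beads carrying biotinylated ligand and 50 nM compound. Incubated 1 h at room temperature with shaking, washed, then eluted 30 min with 0.5 μM non-biotinylated ligand. Kinase was quantified by qPCR. POC = (test − positive)/(DMSO − positive) ×100, with a control compound as positive.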
Chain of Cyclin-dependent kinase 19 (Homo sapiens) (Q9BWU1 whole entry, the tested form may be a part): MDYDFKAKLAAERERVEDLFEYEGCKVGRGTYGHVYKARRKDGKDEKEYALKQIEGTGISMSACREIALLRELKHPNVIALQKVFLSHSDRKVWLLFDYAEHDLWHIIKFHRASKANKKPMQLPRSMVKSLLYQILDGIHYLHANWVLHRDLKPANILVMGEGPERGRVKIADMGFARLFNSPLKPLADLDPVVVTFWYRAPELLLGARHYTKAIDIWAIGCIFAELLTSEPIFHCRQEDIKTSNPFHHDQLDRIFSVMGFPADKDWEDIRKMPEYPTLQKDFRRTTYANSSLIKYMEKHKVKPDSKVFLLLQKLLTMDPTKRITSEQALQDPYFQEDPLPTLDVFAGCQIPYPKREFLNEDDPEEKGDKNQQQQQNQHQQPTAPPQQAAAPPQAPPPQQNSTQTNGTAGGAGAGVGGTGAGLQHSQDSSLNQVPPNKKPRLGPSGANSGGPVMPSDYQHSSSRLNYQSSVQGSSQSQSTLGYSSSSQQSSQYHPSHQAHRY

In experiment [3] the target is T1, Cyclin-dependent kinase 8 (Homo sapiens, UniProt P49336). As to the kind of experiment: Inhibition of biotinylated ligand binding to wild-type human partial length CDK8 (M1 to T360 residues) expressed in Escherichia coli BL21 at 50 nM measured after 1 hr by kinomescan assay relative to control. A digest of the protocol:
as §1

The target in experiment [4] is T1, Cyclin-dependent kinase 8. As to the kind of experiment: Inhibition of biotinylated ligand binding to wild-type human partial length CDK8 (M1 to T360 residues) expressed in Escherichia coli BL21 measured after 1 hr by kinomescan assay.
Experiment [5] deals with Serine/threonine-protein kinase pim-2 (Homo sapiens) (UniProt Q9P1W9). Kind of experiment: Inhibition of biotinylated ligand binding to wild-type human partial length PIM2 (M1 to E291 residues) expressed in bacterial expression system at 50 nM measured after 1 hr by kinomescan assay relative to control.
Chain of Serine/threonine-protein kinase pim-2 (Homo sapiens) (Q9P1W9 whole entry, looked up, the tested form may be a part): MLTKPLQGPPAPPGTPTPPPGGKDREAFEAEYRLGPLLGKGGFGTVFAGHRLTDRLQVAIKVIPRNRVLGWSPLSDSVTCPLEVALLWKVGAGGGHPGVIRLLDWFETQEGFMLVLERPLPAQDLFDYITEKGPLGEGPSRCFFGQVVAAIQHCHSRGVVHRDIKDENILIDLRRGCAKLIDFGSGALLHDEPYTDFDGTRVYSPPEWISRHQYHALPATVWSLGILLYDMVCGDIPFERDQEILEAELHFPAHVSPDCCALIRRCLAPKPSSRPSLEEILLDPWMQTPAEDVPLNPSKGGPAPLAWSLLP
For experiment [6], the target named is cAMP-dependent protein kinase catalytic subunit alpha (Homo sapiens) (UniProt P17612). As to the kind of experiment: Inhibition of biotinylated ligand binding to wild-type human partial length PKAC-alpha (G10 to F351 residues) expressed in bacterial expression system at 50 nM measured after 1 hr by kinomescan assay relative to control.
The target of experiment [7] is Serine/threonine-protein kinase haspin (Homo sapiens) (UniProt Q8TF76). As to the kind of experiment: Inhibition of biotinylated ligand binding to wild-type human partial length HASPIN (I452 to K798 residues) expressed in mammalian expression system at 50 nM measured after 1 hr by kinomescan assay relative to control.
Experiment [8] has as its target Serine/threonine-protein kinase MAK (Homo sapiens) (UniProt P20794). Kind of experiment: Inhibition of biotinylated ligand binding to wild-type human partial length MAK (M1 to P314 residues) expressed in bacterial expression system at 50 nM measured after 1 hr by kinomescan assay relative to control.
Experiment [9] has as its target cAMP-dependent protein kinase catalytic subunit beta (Homo sapiens) (UniProt P22694). Kind of experiment: Inhibition of biotinylated ligand binding to wild-type human full length PKAC-beta (M1 to F351 residues) expressed in bacterial expression system at 50 nM measured after 1 hr by kinomescan assay relative to control.
The target in experiment [10] is Citron Rho-interacting kinase (Homo sapiens) (UniProt O14578). As to the kind of experiment: Inhibition of biotinylated ligand binding to wild-type human partial length CIT (M68 to E432 residues) expressed in bacterial expression system at 50 nM measured after 1 hr by kinomescan assay relative to control.
The target of experiment [11] is Hormonally up-regulated neu tumor-associated kinase (Homo sapiens) (UniProt P57058). As to the kind of experiment: Inhibition of biotinylated ligand binding to wild-type human partial length HUNK (A31 to K354 residues) expressed in bacterial expression system at 50 nM measured after 1 hr by kinomescan assay relative to control.
Chain of Hormonally up-regulated neu tumor-associated kinase (Homo sapiens) (P57058 whole entry, the tested form may be a part): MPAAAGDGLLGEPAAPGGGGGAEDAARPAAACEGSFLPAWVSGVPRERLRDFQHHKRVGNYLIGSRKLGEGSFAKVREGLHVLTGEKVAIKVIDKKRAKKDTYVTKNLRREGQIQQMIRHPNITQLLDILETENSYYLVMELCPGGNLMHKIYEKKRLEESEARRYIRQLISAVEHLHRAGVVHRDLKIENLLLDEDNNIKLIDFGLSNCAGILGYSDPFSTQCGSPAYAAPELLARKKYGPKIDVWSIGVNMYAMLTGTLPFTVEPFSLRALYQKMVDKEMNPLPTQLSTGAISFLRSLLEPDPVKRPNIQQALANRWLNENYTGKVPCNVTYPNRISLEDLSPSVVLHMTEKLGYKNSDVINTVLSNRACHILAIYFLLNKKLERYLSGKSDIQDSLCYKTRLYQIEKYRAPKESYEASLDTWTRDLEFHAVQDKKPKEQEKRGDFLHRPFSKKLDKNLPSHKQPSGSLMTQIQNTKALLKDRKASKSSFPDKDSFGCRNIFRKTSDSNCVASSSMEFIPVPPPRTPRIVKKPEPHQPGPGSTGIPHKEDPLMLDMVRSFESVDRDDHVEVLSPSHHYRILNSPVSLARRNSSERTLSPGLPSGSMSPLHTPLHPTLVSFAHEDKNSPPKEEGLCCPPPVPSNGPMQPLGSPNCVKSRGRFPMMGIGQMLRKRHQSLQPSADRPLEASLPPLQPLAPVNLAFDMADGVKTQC
The target in experiment [12] is Protein-tyrosine kinase 2-beta (Homo sapiens) (UniProt Q14289). As to the kind of experiment: Inhibition of biotinylated ligand binding to wild-type human full length PYK2 (M1 to E967 residues) expressed in bacterial expression system at 50 nM measured after 1 hr by kinomescan assay relative to control.
Chain of Protein-tyrosine kinase 2-beta (Homo sapiens) (Q14289 whole entry, looked up, the tested form may be a part): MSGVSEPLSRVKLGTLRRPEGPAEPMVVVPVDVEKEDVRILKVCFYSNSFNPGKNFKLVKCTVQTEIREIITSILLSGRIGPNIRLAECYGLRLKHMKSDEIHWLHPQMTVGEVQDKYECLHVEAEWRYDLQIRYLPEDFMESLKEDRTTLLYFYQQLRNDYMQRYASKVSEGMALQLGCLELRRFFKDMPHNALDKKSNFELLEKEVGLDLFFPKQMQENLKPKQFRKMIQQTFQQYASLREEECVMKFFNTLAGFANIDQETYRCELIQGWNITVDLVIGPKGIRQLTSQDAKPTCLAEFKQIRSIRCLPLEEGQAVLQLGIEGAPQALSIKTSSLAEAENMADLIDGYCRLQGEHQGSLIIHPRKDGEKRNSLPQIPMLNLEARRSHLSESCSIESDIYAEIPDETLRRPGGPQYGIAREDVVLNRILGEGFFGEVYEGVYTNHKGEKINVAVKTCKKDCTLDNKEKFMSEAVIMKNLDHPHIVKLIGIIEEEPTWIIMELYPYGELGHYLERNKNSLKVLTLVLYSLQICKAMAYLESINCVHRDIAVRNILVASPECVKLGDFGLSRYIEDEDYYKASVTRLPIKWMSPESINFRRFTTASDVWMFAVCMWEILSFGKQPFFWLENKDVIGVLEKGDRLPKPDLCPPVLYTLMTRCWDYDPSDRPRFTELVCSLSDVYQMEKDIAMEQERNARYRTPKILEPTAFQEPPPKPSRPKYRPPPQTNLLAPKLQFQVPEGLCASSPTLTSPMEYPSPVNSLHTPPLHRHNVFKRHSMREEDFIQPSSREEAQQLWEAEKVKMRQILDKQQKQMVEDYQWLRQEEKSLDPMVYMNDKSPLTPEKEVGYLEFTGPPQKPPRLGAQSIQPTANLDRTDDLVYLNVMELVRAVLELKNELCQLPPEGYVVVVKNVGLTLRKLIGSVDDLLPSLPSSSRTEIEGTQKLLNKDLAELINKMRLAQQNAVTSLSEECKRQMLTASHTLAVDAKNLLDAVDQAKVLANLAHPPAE
Experiment [13] addresses Receptor-interacting serine/threonine-protein kinase 1 (Homo sapiens) (UniProt Q13546). Kind of experiment: Inhibition of biotinylated ligand binding to wild-type human partial length RIPK1 (M1 to K305 residues) expressed in bacterial expression system at 50 nM measured after 1 hr by kinomescan assay relative to control. The essentials:
(§2)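 Kinases expressed as tags on T7 phage grown in an E. coli BL21-derived host, with lysates cleared by centrifugation and filtration. Streptavidin beads carried biotinylated ligand and were blocked with biotin. Kinase, beads and compound were incubated in binding buffer (20% SeaBlock, 0.17x PBS, 0.05% Tween 20, 6 mM DTT) at room temperature for 1 h. Bound kinase was eluted with free ligand and quantified by qPCR. POC was set between DMSO (100%) and control compound (0%).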

Experiment [14] addresses Inhibitor of nuclear factor kappa-B kinase subunit epsilon (Homo sapiens) (UniProt Q14164). As to the kind of experiment: Inhibition of biotinylated ligand binding to wild-type human full length IKKE (M1 to V716 residues) expressed in bacterial expression system at 50 nM measured after 1 hr by kinomescan assay relative to control. A digest of the protocol:
as §2

Experiment [15] deals with Phosphatidylinositol 5-phosphate 4-kinase type-2 gamma (Homo sapiens) (UniProt Q8TBX8). As to the kind of experiment: Inhibition of biotinylated ligand binding to wild-type human partial length PIP5K2C (M1 to A421 residues) expressed in mammalian expression system at 50 nM measured after 1 hr by kinomescan assay relative to control. The essentials: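 Competition binding: compound (final 50 nM; 40x DMSO stocks) was incubated with kinase and biotinylated-ligand streptavidin beads in 20% SeaBlock, 0.17x PBS, 0.05% Tween 20 and 6 mM DTT at room temperature for 1 h. After washing, kinase was eluted with 0.5 μM non-biotinylated ligand for 30 min and measured by qPCR. Percent of control was referenced to DMSO (100%) and control compound (0%).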
Chain of Phosphatidylinositol 5-phosphate 4-kinase type-2 gamma (Homo sapiens) (Q8TBX8 whole entry, the tested form may be a part): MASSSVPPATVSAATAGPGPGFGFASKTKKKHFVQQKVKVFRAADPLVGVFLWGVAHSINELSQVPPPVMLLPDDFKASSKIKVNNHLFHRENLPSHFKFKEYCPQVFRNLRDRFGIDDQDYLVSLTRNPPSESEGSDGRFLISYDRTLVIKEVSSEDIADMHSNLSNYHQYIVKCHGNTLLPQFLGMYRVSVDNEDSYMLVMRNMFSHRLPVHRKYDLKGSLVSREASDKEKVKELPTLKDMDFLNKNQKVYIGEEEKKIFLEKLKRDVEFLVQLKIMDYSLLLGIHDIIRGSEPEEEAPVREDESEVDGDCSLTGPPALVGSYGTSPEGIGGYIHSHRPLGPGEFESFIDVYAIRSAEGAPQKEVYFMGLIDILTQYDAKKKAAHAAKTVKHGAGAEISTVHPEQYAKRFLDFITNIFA

Usually EC50 stands for the concentration that produces a half-maximal response. In general, inhibition refers to the change of the read-out against control, counted positive when it falls. Usually Kd stands for the constant that tells how readily two partners part at equilibrium.

T1 sequence (P49336 whole entry, the tested form may be a part): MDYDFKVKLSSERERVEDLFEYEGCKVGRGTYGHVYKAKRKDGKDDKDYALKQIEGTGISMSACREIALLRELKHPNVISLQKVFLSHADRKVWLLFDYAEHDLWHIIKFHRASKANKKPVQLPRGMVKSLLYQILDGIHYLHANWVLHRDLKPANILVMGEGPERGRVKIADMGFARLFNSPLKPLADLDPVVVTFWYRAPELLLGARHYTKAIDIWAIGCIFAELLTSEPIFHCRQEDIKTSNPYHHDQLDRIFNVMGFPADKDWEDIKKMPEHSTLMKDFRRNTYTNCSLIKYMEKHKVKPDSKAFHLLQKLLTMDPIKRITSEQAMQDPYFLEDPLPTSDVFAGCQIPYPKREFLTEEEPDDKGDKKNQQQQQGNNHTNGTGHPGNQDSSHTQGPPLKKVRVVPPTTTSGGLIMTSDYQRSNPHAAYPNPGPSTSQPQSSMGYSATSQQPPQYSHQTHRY
Chain of Receptor-interacting serine/threonine-protein kinase 1 (Homo sapiens) (Q13546 whole entry, the tested form may be a part): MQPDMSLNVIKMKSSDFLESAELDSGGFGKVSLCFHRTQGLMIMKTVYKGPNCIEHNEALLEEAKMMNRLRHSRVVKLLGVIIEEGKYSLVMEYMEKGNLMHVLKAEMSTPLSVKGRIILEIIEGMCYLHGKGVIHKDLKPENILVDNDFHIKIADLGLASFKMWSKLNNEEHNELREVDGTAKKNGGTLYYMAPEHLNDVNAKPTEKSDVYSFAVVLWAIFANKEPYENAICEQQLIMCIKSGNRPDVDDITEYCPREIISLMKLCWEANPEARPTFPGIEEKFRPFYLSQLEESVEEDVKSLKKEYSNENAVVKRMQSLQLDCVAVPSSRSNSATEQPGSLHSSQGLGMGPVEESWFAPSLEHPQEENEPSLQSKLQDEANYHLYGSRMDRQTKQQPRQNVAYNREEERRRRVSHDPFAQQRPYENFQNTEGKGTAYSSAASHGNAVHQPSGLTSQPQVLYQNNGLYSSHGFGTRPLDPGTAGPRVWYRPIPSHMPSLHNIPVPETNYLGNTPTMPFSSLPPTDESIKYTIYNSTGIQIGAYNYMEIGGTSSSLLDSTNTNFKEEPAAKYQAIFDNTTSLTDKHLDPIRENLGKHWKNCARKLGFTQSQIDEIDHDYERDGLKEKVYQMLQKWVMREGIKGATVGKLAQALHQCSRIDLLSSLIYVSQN
Chain of Inhibitor of nuclear factor kappa-B kinase subunit epsilon (Homo sapiens) (Q14164 whole entry, the tested form may be a part): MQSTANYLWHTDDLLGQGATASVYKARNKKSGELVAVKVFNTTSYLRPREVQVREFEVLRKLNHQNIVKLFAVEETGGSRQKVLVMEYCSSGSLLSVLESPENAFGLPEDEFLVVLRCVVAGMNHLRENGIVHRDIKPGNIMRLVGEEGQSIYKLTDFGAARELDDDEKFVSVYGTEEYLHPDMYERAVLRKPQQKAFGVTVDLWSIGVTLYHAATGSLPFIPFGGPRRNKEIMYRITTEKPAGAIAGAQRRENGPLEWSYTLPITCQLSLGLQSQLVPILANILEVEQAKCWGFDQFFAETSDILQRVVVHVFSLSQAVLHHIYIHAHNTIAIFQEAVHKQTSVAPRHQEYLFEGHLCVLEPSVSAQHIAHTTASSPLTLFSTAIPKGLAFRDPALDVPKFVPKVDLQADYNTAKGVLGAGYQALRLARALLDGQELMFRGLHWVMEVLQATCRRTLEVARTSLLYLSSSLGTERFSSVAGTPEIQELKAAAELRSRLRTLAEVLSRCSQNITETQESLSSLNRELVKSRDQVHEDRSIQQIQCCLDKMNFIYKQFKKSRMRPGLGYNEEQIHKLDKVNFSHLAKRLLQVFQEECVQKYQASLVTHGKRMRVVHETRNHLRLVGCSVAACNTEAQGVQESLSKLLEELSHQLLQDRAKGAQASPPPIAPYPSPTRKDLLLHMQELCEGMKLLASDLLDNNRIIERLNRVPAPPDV

`CN(C)[C@@H]1CC[C@@]2(C)[C@@H](CC[C@@H]3[C@@H]2CC[C@]2(C)C(c4ccc5cnccc5c4)=CC[C@@H]32)C1`: the EC50 in the experiment on MOLM-13 is 3.9 µM; in the experiment with OCI-AML-3, 2.7 µM; in the experiment with MV4-11, 4.1 µM; in the experiment on NRK it was 7.1 µM; in the experiment with H9c2, 6.5 to 12.5 µM.

Consider `CN(C)[C@@H]1CC[C@@]2(C)[C@@H](CC[C@@H]3[C@@H]2CC[C@]2(C)C(c4ccc5ccncc5c4)=CC[C@@H]32)C1`, for which the inhibition in experiment [1], in experiment [2], in experiment [3], in [5], in experiment [6] and in [7] was more than 80% in each case. The inhibition in experiment [8], in experiment [9], in experiment [10], in experiment [11] and in [12] was more than 80% throughout. The molecule further had a Kd in [4] of 0.018 µM. Moreover, the EC50 was 9 µM with MOLM-13; 7.6 µM with OCI-AML-3; 5.5 µM with MV4-11; 11.4 µM in the experiment with NRK; 12.5 to 25 µM in the experiment on H9c2.

For `CN(C)[C@@H]1CC[C@@]2(C)[C@@H](CC[C@@H]3[C@@H]2CC[C@]2(C)C(c4cccnc4)=CC[C@@H]32)C1`, the EC50 in the experiment on MOLM-13 was 10.2 µM; in the experiment with OCI-AML-3, 10 µM; in the experiment on MV4-11 it was 10.1 µM; in the experiment with NRK it was 29.7 µM; in the experiment on H9c2, 25 to 50 µM.

On to `CN(C)[C@@H]1CC[C@@]2(C)[C@@H](CC[C@@H]3[C@@H]2CC[C@]2(C)C(c4cncc(Cl)c4)=CC[C@@H]32)C1`, for which the inhibition in experiment [13], in [14], in experiment [15], in [2] and in [3] was more than 80% throughout. Besides, the affinity in experiment [4], expressed as Kd, was 0.013 µM. For the same molecule, the EC50 in the experiment on MOLM-13 was 11.2 µM; in the experiment on OCI-AML-3, 7.5 µM; with MV4-11, 8.6 µM; in the experiment with NRK, 20.5 µM; in the experiment with H9c2, 12.5 to 25 µM.
